From ChEMBL document CHEMBL1817614, “Inhibitory effects of chalcone glycosides isolated from Brassica rapa L. 'hidabeni' and their synthetic derivatives on LPS-induced NO production in microglia” (Bioorg Med Chem, 2011) come the findings set out here.

Each structure is given as a SMILES string. The source made the active and inactive calls. No cut-off for these calls is given here.

Assay [1] has as its system HAPI. Description: Antiinflammatory activity in rat HAPI cells assessed as inhibition of IFN-gamma-induced iNOS mRNA expression at 50 uM treated 30 mins before LPS challenge measured after 8 hrs by RT-PCR analysis. Type of assay: functional, cell-based. In a few lines:
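HAPI rat microglia were grown in DMEM with 10% heat-inactivated FCS at 37 °C. Compound (50 µM) was added 30 min before and kept during IFN-γ (100 ng/mL) for 8 h. Total RNA was taken for RT-PCR, gel densitometry and normalization to GAPDH. Data are % of IFN-γ alone, mean SEM, n = 3.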

Assay [2] relates to HAPI. Description: Antiinflammatory activity in rat HAPI cells assessed as inhibition of LPS-induced IL1-beta mRNA expression at 50 uM treated 30 mins before LPS challenge measured after 6 hrs by RT-PCR analysis. Type of assay: functional, cell-based. In a few lines:
(§1)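 HAPI cells were seeded in 1% FCS DMEM and treated the next day. Compound (50 µM) was present 30 min before and during LPS (100 ng/mL) for 6 h. RT-PCR used GAPDH normalization. IFN-β ran 35 cycles with anneal at 54 °C; IL-1β ran 30 cycles with anneal at 58 °C. Data are % of LPS alone, mean SEM, n = 3.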

In assay [3] the test system is HAPI. Description: Inhibition of LPS-induced JNK phosphorylation in rat HAPI cell lysates at 50 uM treated 30 mins before LPS challenge measured after 1 hr by immunoblot analysis. It counts as cell-based. In a few lines:
(§2)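 Compound (50 µM) or vehicle was given 30 min before LPS (100 ng/mL) for 1 h. Whole-cell lysates were made in Tris pH 7.4 Triton buffer with phosphatase inhibitors. Lysate (40 µg) was run on SDS-PAGE and immunoblotted with phospho-specific and total MAPK antibodies (1:1,000), biotin secondary/ABC and chemiluminescence. Blots shown represent three experiments.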
In general terms: Immunoblotting shows a protein as a band on a membrane.

The test system of assay [4] is HAPI. Description: Inhibition of LPS-induced ERK phosphorylation in rat HAPI cell lysates at 50 uM treated 30 mins before LPS challenge measured after 1 hr by immunoblot analysis. It counts as cell-based. Put shortly: as §2
In assay [5] the test system is HAPI. Description: Inhibition of LPS-induced p38 phosphorylation in rat HAPI cell lysates at 50 uM treated 30 mins before LPS challenge measured after 1 hr by immunoblot analysis. It counts as cell-based. Put shortly:
as §2

The subject of assay [6] is HAPI. In words: Inhibition of LPS-induced NF-kappaB nuclear translocation in rat HAPI cell nuclear extracts at 50 uM treated 30 mins before LPS challenge measured after 3 hrs by immunoblot analysis. Type of assay: cell-based. Put shortly:
(§3)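 Compound (50 µM) or vehicle was given 30 min before LPS (100 ng/mL) for 3 h. Nuclear extracts were made by NP-40 lysis and 0.4 M NaCl HEPES pH 7.8 extraction. Extract (10 µg) was immunoblotted for NF-κB p65 or STAT1 (1:1,000), with ABC chemiluminescence detection. Blots shown represent three experiments.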

In assay [7] the test system is HAPI. In words: Antiinflammatory activity in rat HAPI cells assessed as inhibition of LPS-induced iNOS mRNA expression at 50 uM treated 30 mins before LPS challenge measured after 6 hrs by RT-PCR analysis. Type of assay: functional, cell-based. In a few lines: as §1
The test system of assay [8] is HAPI. In words: Antiinflammatory activity in rat HAPI cells assessed as inhibition of LPS-induced nitric oxide production at 50 uM treated 30 mins before LPS challenge measured after 24 hrs by Griess method. It counts as functional, cell-based. In a few lines:
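About 1.0 × 10⁵ HAPI cells per well were seeded in 1% FCS DMEM. The next day, compound (50 µM) was present 30 min before and during LPS (100 ng/mL) for 24 h. Medium nitrite was read by Griess kit. Data are fold induction vs untreated cells, mean SD, n = 3 or 4.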
(Nitrite, measured by Griess reagent, commonly stands in for NO production.)

Assay [9] concerns HAPI. In words: Inhibition of LPS-induced STAT1 phosphorylation in rat HAPI cell lysates at 50 uM treated 30 mins before LPS challenge measured after 3 hrs by immunoblot analysis.
The test system of assay [10] is HAPI. Description: Inhibition of LPS-induced STAT1 nuclear translocation in rat HAPI cell nuclear extracts at 50 uM treated 30 mins before LPS challenge measured after 3 hrs by immunoblot analysis. It counts as cell-based. Put shortly: as §3
Assay [11] concerns HAPI. In words: Antiinflammatory activity in rat HAPI cells assessed as inhibition of LPS-induced IFN-R mRNA expression at 50 uM treated 30 mins before LPS challenge measured after 6 hrs by RT-PCR analysis. It counts as functional, cell-based. In a few lines:
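Cells were seeded in 1% FCS DMEM and treated the next day. Compound (50 µM) was present 30 min before and during LPS (100 ng/mL) for 6 h. IFN-R RT-PCR ran 35 cycles with anneal at 55 °C and was normalized to GAPDH. Data are fold change vs untreated cells, mean SEM, n = 3.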

Regarding `COc1ccc(/C=C/C(=O)c2ccc(O[C@@H]3O[C@H](CO)[C@@H](O)[C@H](O)[C@H]3O)c(OC)c2)cc1`, the inhibition result in the assay on HAPI [1], in the assay on HAPI [2], in the assay on HAPI [7], in the assay on HAPI [8], in the assay on HAPI [9] and in the assay on HAPI [10] was “Active” in each case. The inhibition entry in the assay on HAPI [3], in the assay with HAPI [4], with HAPI [5], in the assay on HAPI [6] and with HAPI [11] was “inactive” each time.
As for `COc1cc(C(=O)/C=C/c2ccc(O)cc2)ccc1O[C@@H]1O[C@H](CO)[C@@H](O)[C@H](O)[C@H]1O`, the inhibition entry with HAPI [7] and in the assay with HAPI [8] was “Active” each time.
For the compound `COc1cc(C(C)=O)cc(OC)c1O[C@@H]1O[C@H](CO)[C@@H](O)[C@H](O)[C@H]1O`, in the assay on HAPI [7], the inhibition entry is “Active”.
Take `COc1cc(C(=O)/C=C/c2ccc(O[C@@H]3O[C@H](CO)[C@@H](O)[C@H](O)[C@H]3O)cc2)ccc1O[C@@H]1O[C@H](CO)[C@@H](O)[C@H](O)[C@H]1O`: the inhibition result in the assay with HAPI [7] was “Active”.
For `COc1cc(C(=O)/C=C/c2ccccc2)ccc1O[C@@H]1O[C@H](CO)[C@@H](O)[C@H](O)[C@H]1O`, the inhibition result in the assay on HAPI [1], in the assay with HAPI [7] and in the assay with HAPI [8] was “Active” throughout.
In the case of `CC1=CC(=O)CC(C)(C)[C@@]1(O)/C=C/[C@H](C)O[C@@H]1O[C@H](CO)[C@@H](O)[C@H](O)[C@H]1O`, in the assay with HAPI [7], the inhibition entry was “Active”.
Same read-out and setting: the value for `CC(=O)c1ccc(O[C@@H]2O[C@H](CO)[C@@H](O)[C@H](O)[C@H]2O)cc1` was “Active”.
